In brackets after ≈: the same amount, converted by molar mass.
Assays:
[1] = In vitro drug release by dialysis; type: physicochemical; conditions: pH 2.0, 5.0 and 6.8, after 72 hours
Procedure, shortened: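 Dialysis (MWCO 6–8 kDa): 2.5 mL of nanoparticle or free-drug solution (drug 0.2 mg/mL) against 10 mL medium. Media were 0.05 M glycine–HCl pH 2.0, 0.05 M phosphate pH 5.0 and 0.05 M phosphate pH 6.8, each with 1% ascorbic acid and 0.1% BHT. Stirred at 37°C for 72 h; 3.0 mL withdrawn at intervals and replaced. Drug measured by C18 HPLC at 420 nm. Run three times.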

HT-29 cells [2] = assay: In vitro cytotoxicity, MTT assay; type: cell-based; conditions: Homo sapiens, HT-29, read-out: IC50 (half maximal inhibitory concentration)
Procedure, shortened: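 HT-29 cells were grown in RPMI-1640 with 10% FBS and 1% penicillin/streptomycin. They were seeded at 3–5×10^4 cells/well and cultured 24 h at 37°C in humid 5% CO2. Drug-loaded and blank nanoparticles were then tested by MTT, with absorbance read at 490 nm. Viability (%) = absorbance of treated cells / absorbance of untreated cells × 100. Triplicates; mean ± SD (n=3).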

HT-29 cells [3] = assay: Intracellular uptake by fluorescence microscopy; type: cell-based, Human; conditions: 7.5 μg/mL, 3 hours, 37°C
Procedure, shortened: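 HT-29 cells were seeded at 2.5×10^4 cells/well and incubated overnight at 37°C in 5% CO2. They were exposed to free drug or drug-loaded nanoparticles at 7.5 μg/mL for 3 h at 37°C, with untreated and blank-nanoparticle controls. Cells were rinsed three times with 37°C PBS. Imaging used fluorescence microscopy with 420–490 nm excitation and 490–560 nm emission.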

[4] = In vivo oral administration and pharmacokinetics; set-up: species or system rats; conditions: plasma, 100 mg/kg

## COc1cc(/C=C/C(=O)CC(=O)/C=C/c2ccc(O)c(OC)c2)ccc1O [Cur, Curcumin]
[1]
  release after 72 hours (in words): completed its release/diffusion
HT-29 cells [2]
  IC50: 28.5 µg/mL (≈ 77.4 µM)
HT-29 cells [3]
  fluorescence of cells (cell uptake): relatively faint
[4]; male, Sprague Dawley, rat, po
  Cmax: 11000 ± 1170 ng/mL
  MRT last: 4.33 ± 0.67 h
  Tmax: 1 h
  half-life: 0.9 ± 0.89 h
[4]; oral
  AUC0–24 hours: 65120 ± 7420 ng·h/mL
